In ChEMBL document CHEMBL4823250, “Discovery of thalidomide-based PROTAC small molecules as the highly efficient SHP2 degraders” (Eur J Med Chem, 2021):

What was measured:
MV4-11 = test: Antiproliferative activity against human MV4-11 cells assessed as inhibition of cell proliferation measured after 72 hrs by MTS assay; format: functional, cell-based; settings: MV4-11, 72 h
Outline: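 MV4;11 (ATCC, STR-authenticated) in IMDM with 10% FBS, penicillin/streptomycin, 37 °C, 5% CO2. Seeded at 1.0–4.0 × 10^4 cells/well, rested 2 h, then exposed to 0.01% DMSO or graded compound concentrations for 72 h. MTS/PMS added for 2–4 h. IC50 from sigmoidal variable-slope nonlinear regression; mean ± SEM of at least three separate assays, each in triplicate.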

[1] = target: T1, Tyrosine-protein phosphatase non-receptor type 11 (Homo sapiens, UniProt Q06124); test: Inhibition of human SHP2 catalytic activity
T1 sequence (Q06124 whole entry): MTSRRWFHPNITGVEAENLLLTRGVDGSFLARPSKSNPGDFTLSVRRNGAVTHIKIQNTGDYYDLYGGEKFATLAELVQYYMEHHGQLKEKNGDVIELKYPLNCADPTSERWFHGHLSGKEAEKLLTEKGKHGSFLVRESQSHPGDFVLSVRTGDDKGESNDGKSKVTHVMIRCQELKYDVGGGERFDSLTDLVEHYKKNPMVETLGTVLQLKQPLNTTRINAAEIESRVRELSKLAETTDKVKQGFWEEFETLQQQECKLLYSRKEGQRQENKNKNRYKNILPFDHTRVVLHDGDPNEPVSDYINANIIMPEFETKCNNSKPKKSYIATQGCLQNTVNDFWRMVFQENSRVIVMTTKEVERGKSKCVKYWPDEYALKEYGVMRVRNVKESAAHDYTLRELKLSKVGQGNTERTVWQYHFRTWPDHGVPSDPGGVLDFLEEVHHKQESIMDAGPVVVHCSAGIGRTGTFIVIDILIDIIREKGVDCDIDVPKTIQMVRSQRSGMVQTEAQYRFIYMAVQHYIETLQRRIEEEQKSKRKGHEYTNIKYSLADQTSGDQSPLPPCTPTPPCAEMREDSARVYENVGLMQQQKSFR

[2] = target: Protein cereblon/Tyrosine-protein phosphatase non-receptor type 11 (Homo sapiens, UniProt Q06124+Q96SW2); test: Protac activity at SHP2/CRBN in human MV4-11 cells assessed as SHP2 degradation at 8 nM measured after 12 hrs by Western blot analysis relative to control; format: cell-based
Outline: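 MV4-11 cells (IMDM, 10% FBS, 37 °C, 5% CO2) plated at 1.0×10^6 cells/well and exposed 12 h to 8 or 200 nM. Lysis in RIPA with protease inhibitors, then SDS-PAGE, nitrocellulose transfer and anti-human SHP2 immunoblot. SHP2 signal normalized to GAPDH and percent degradation quantified by densitometry. Reported as the average of two independent measurements.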

Sequence of Protein cereblon/Tyrosine-protein phosphatase non-receptor type 11 (Q96SW2 whole entry partner, one chain of several): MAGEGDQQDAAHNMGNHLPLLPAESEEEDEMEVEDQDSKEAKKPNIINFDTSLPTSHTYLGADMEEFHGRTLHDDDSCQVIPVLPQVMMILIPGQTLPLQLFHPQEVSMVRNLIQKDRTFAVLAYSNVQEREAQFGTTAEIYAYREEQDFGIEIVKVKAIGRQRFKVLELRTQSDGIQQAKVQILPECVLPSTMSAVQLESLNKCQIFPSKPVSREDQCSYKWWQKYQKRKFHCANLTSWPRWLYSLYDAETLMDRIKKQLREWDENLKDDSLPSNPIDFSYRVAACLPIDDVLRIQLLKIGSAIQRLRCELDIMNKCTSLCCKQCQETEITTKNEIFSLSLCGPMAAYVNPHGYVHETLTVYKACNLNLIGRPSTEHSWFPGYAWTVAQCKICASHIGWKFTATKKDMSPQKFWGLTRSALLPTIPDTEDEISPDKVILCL

Row | Structure (SMILES) | Activity [2] | IC50 (MV4-11) | IC50 [1]
1 | C[C@@H]1OCC2(CCN(c3cnc(Sc4cccc(N)c4Cl)c(N)n3)CC2)[C@@H]1N |  | 0.06 µM | 0.017 µM
2 | C[C@@H]1OCC2(CCN(c3cnc(Sc4cccc(NC(=O)CCC(=O)NCCCOCCOCCOCCCNc5ccc6c(c5)C(=O)N(C5CCC(=O)NC5=O)C6=O)c4Cl)c(N)n3)CC2)[C@@H]1N (some centres undefined) | 42% |  | 
3 | C[C@@H]1OCC2(CCN(c3cnc(Sc4cccc(NC(=O)CCC(=O)NCCOCCOCCNc5cccc6c5C(=O)N(C5CCC(=O)NC5=O)C6=O)c4Cl)c(N)n3)CC2)[C@@H]1N (some centres undefined) | 25% |  | 
4 | C[C@@H]1OCC2(CCN(c3cnc(Sc4cccc(NC(=O)CCC(=O)NCCCCCCCCCNc5cccc6c5C(=O)N(C5CCC(=O)NC5=O)C6=O)c4Cl)c(N)n3)CC2)[C@@H]1N (some centres undefined) | 23% |  | 
5 | C[C@@H]1OCC2(CCN(c3cnc(Sc4cccc(NC(=O)CCC(=O)NCCCCCCCCCCCNc5cccc6c5C(=O)N(C5CCC(=O)NC5=O)C6=O)c4Cl)c(N)n3)CC2)[C@@H]1N (some centres undefined) | 26% |  | 

More lines, main results first:

Row | Activity [2] | Structure (SMILES) | IC50 (MV4-11) | IC50 [1]
6 | 6% | C[C@@H]1OCC2(CCN(c3cnc(Sc4cccc(NC(=O)CCC(=O)NCCOCCNc5cccc6c5C(=O)N(C5CCC(=O)NC5=O)C6=O)c4Cl)c(N)n3)CC2)[C@@H]1N (some centres undefined) |  | 
7 | < 5% | C[C@@H]1OCC2(CCN(c3cnc(Sc4cccc(NC(=O)CCC(=O)NCCOCCNc5ccc6c(c5)C(=O)N(C5CCC(=O)NC5=O)C6=O)c4Cl)c(N)n3)CC2)[C@@H]1N (some centres undefined) |  | 
8 | < 5% | C[C@@H]1OCC2(CCN(c3cnc(Sc4cccc(NC(=O)CCC(=O)NCCOCCOCCNc5ccc6c(c5)C(=O)N(C5CCC(=O)NC5=O)C6=O)c4Cl)c(N)n3)CC2)[C@@H]1N (some centres undefined) |  | 
